Source: PubChem (several laboratories)
Most compounds without a hit are left out; they make up all but 2.5% or so of the library.
UCH37 inh = human UCH37 deubiquitinating enzyme inhibition; Q9Y5K5; purified proteasome/UCH37, Ub-AMC cleavage fluorescence; inhibition, % (no concentration beside the values); 330,000 compounds, 0.33% hits; AID 588478;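 active means mean inhibition over replicate wells above about 20%, limit read from the data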;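 further: 0% = compound-free wells with enzyme and 100% = wells lacking proteasome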
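Material: Human UCH37 enzyme supplied as purified proteasome complex | Schedule: 30 min compound-proteasome preincubation then 25 min substrate reaction, room temperature | Detection: AMC fluorescence from Ub-AMC cleavage, excitation 355 nm, emission 460 nm | Benchmarks: Wells without proteasome as full block, compound-free enzyme plus substrate as uninhibited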
T cell HTS = modulates CD8 T cell binding to vesicles; 330,000 compounds, 0.068% hits; response (vesicle binding), % at 7 µM; 2C CD8+ T cell-vesicle binding, flow cytometry; stronger effect = lower value;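 active means response, share of CD8 T cells binding vesicles, and their 90th percentile fluorescence all below set limits, cut at about 80% in these data, passing the limit was not always enough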;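 further: values below 100% mean blocked vesicle binding to the CD8+ T cells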
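incubation = binding step 1.5 h, 37 °C, antibody labelling 20 min, ice | test system = 2C mouse CD8+ T cells | read-out basis = percent CD8+ FL2 mean versus row control | controls = Peptide-free naked vesicles (low) and QL9 vesicles with 0.7% DMSO vehicle (high) | detection = flow cytometry of vesicle-bound cells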
Rce1 inh = blocks yeast Ras-converting enzyme. Q03530. yeast membranes, quenched prenylated peptide cleavage fluorescence. calls only. 290,000 compounds, 0.27% hits. AID 2563;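 active means fall in fluorescence gain of 50% or more versus controls, with final raw signal at or below 3038400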;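 further: plate controls were neutral control wells for no effect and wells lacking membranes for full effect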
MEKK2 WT-MEK5 = raises or lowers MEK5 binding to wildtype human MEKK2 PB1 domain; Q9Y2U5; bead flow cytometry, Alexa488-MEK5 binding to MEKK2 WT; actives lie on both sides; binding response (% of control), % at 10 µM; 290,000 compounds, 1.1% hits; in the data active means binding response below about 67% or above about 130%
MEKK3 PB1 HTS = MEKK3-MEK5 PB1 interaction, increase or decrease; Q99759; bead-based flow cytometry, Alexa488-MEK5 binding to MEKK3; actives lie on both sides; 0 = blocked by unlabeled MEK5, 100 = vehicle; binding response (% of control), % at 10 µM; 290,000 compounds, 1.4% hits; AID 1529;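 active means binding response more than 3 SD above or below the average of its plate-row segment, actives on both sides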;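 further: Alexa488 bead fluorescence after subtracting the streptavidin-only scavenger bead signal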
Target sequence (Q99759 whole entry, looked up): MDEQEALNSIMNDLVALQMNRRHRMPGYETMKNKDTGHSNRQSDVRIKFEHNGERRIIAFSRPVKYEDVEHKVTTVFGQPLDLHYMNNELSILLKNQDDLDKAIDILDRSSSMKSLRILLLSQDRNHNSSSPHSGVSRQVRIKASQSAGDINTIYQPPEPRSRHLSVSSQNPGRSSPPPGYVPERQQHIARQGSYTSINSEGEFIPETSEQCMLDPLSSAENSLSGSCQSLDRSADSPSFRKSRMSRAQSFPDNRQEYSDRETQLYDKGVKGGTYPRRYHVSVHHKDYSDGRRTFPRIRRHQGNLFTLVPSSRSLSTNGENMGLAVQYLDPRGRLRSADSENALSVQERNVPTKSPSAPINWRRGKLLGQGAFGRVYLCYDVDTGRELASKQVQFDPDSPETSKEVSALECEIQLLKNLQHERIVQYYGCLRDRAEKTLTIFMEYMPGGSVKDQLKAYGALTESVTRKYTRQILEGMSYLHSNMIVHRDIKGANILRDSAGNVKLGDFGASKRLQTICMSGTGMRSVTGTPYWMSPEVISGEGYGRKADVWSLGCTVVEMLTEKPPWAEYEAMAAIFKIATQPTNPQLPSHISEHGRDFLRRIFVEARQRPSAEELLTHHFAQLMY
MEKK2mut PB1 HTS = signal of MEK5 binding to mutant human MEKK2 PB1 domain | 290,000 compounds, 0.35% hits | percent response, % at 10 µM | bead flow cytometry, Alexa488-MEK5 binding to MEKK2 mutant | AID 1530; in the data active means percent response above about 24%, passing the limit was not always enough
MEKK2wt confirm = raises or lowers MEK5 binding to wildtype human MEKK2, retest; shares compounds with MEKK3 PB1 HTS; bead flow cytometry, Alexa488-MEK5 binding to MEKK2 WT; actives lie on both sides; binding response (% of control), % at 10 µM; 5,900 compounds, 2.4% hits; AID 1892; in the data active means binding response below about 16% or above about 210%; inactive means in between
MEKK2mut confirm = signal of MEK5 binding to mutant human MEKK2, retest; shares compounds with MEKK3 PB1 HTS; 5,900 compounds, 2% hits; percent response, % at 10 µM; bead flow cytometry, Alexa488-MEK5 binding to MEKK2 mutant; in the data active means percent response mostly above about 71%, no sharp cut-off; inactive means mostly below about 38%;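 further: higher means compound restores mutant binding toward wildtype level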
MEKK3 confirm = MEKK3-MEK5 PB1 inhibition, single concentration confirmation; shares compounds with MEKK3 PB1 HTS; bead flow cytometry, Alexa488-MEK5 binding to MEKK3; stronger effect = lower value; binding response (% of control), % at 10 µM; 5,900 compounds, 1.8% hits; AID 1894;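 active means binding response below 72% of control, or above a set upper limit, though filed actives all read lower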;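 further: 100% = DMSO only wells and 0% = binding blocked by excess unlabeled MEK5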
* = called active by the depositor; i = inactive; / = not tested or not shown; [ ] = another dose, or the depositor's remark.

SMILES | UCH37 inh | T cell HTS | Rce1 inh | MEKK2 WT-MEK5 | MEKK3 PB1 HTS | MEKK2mut PB1 HTS | MEKK2wt confirm | MEKK2mut confirm | MEKK3 confirm
CCOc1cc(C=NNc2ccc(C(=O)O)cc2)ccc1OC(=O)c1ccccc1C | -3.8 | / | / | / | / | / | / | / | /
CC(C)(CCl)C(=O)Nc1ccc(C(F)(F)F)cc1 | 0.5 | 164.4 | i | 92.0 | 101.0 | -12.0 | / | / | /
CC1CN(C(=O)c2ccc(Oc3ccccc3)cc2)CC(C)O1 (stereo not given) | 4.3 | 215.9 | i | 86.0 | 70.0*[inhibitor] | -4.0 | 99.0 | -5.0 | 98.0
Cc1cn2c(N)c(C=C3C=C(Cl)C(=O)C(Cl)=C3)c(=O)nc2s1 | 13.6 | / | / | 50.0*[inhibitor] | 94.0 | -76.0 | 99.0 | -14.0 | 103.0
CC(C)(C)OC(=O)NN=Cc1cn(-c2ccccc2)nc1-c1cccnc1 | -0.4 | / | / | / | / | / | / | / | /
O=C(Nc1cc(S(=O)(=O)N2CCCCC2)ccc1N1CCOCC1)c1ccc(C(F)(F)F)cc1 | 3.5 | 324.2 | / | / | / | / | / | / | /
CC(C)(C)NC(=O)C(=O)NN=Cc1ccc(F)cc1 | 2.2 | / | / | / | / | / | / | / | /
Fc1ccc(NC(=S)Nc2cc(Cl)ccc2Cl)cc1 | 1.4 | 226.4 | / | 107.0 | 115.0 | 0.0 | / | / | /
CC(C)(CO)NCc1ccccc1OCC(=O)Nc1ccccc1 | 0.0 | 600.0 | i | / | / | / | / | / | /
Cc1cc(SCc2ccccc2)nc(=O)[nH]1 | 2.7 | 300.6 | i | 2.0*[inhibitor] | 2.0*[inhibitor] | -17.0 | 94.0 | -1.0 | 91.0
Cc1cc(C)nc(N=C(N)Nc2ccc(OCc3ccccc3)cc2)n1 | 4.0 | / | / | / | / | / | / | / | /
CC(/C=N/Nc1ncc(C)c(=O)[nH]1)=C\c1ccccc1 | / | 157.9 | i | 123.0 | 140.0* | 5.0 | 98.0 | -3.0 | 102.0
CCC(C)NC(=O)CN(c1cc(Cl)ccc1OC)S(C)(=O)=O (stereo not given) | 1.3 | 704.8 | i | 114.0 | 140.0* | 1.0 | 99.0 | -6.0 | 99.0
CCOc1cc(C=NNC(=O)Cn2nc([N+](=O)[O-])cc2C)cc(Br)c1OCc1ccccc1C | 1.8 | / | / | / | / | / | / | / | /
O=C(N/N=C/c1cccc(NC(=O)c2ccc(Cl)cc2)c1)c1ccc(O)cc1 | / | 96.3 | i | 38.0*[inhibitor] | 44.0*[inhibitor] | -13.0 | 96.0 | -2.0 | 101.0
COc1ccc2nc(C)cc(N/N=C/c3cccc(OC)c3O)c2c1 | / | 187.2 | i | 260.0* | 116.0 | 72.0* | 236.0* | 79.0* | 106.0
O=C(CC1C(=O)NCCN1CC1CCCCC1)NCc1ccc(Cl)cc1 (stereo not given) | -1.2 | 186.2 | i | 147.0* | 117.0 | 26.0 | 118.0 | 12.0 | 106.0
CCCCCCCC(=O)NN=C(C)c1cccnc1 | 3.5 | / | / | / | / | / | / | / | /
O=C(NC1(C(F)(F)F)NC(=O)N(c2ccc(F)cc2)C1=O)c1cccs1 (stereo not given) | 4.4 | 161.4 | i | 111.0 | 158.0* | 0.0 | 106.0 | -2.0 | 102.0
COc1ccccc1NC(=O)C(=O)NN=Cc1cccs1 | 8.5 | / | / | / | / | / | / | / | /
COc1ccc(-c2nsc(SCC(=O)NCC3CCCO3)n2)cc1 (stereo not given) | -0.2 | 490.6 | i | 81.0 | 73.0*[inhibitor] | -3.0 | 100.0 | 1.0 | 101.0
O=C(NN=Cc1cccc2ccccc12)c1ccccc1Cl | 3.1 | / | / | / | / | / | / | / | /
COc1ccccc1CNC(=O)CSc1ccc(C)cc1 | 1.4 | 547.9 | i | 112.0 | 145.0* | 2.0 | 103.0 | 2.0 | 102.0
COc1ccc(/C=N/Nc2cc(C)nc3ccc(Br)cc23)cc1 | / | 220.2 | i | 214.0* | 106.0 | 73.0* | 245.0* | 120.0* | 107.0
